ChEMBL document CHEMBL1131119, “N'-Phenylindol-3-ylglyoxylohydrazide derivatives: synthesis, structure-activity relationships, molecular modeling studies, and pharmacological action on brain benzodiazepine receptors” (J Med Chem, 1998)
Active and inactive are the calls of the source. No cut-off for these calls is given here.

Experiments:
Mus musculus [1] = experiment: Antagonistic effect against the anticonvulsant Diazepam (2.5 mg/kg, ip) effect in mice after PTZ (80mg/kg, sc) dose, ineffective to 250 mg/kg; type: functional, organism-based; set-up: dose 250 mg/kg
[2] = target: GABA-A receptor; anion channel (Bos taurus) (UniProt P10063+P08220+P20237+P08219+P10064+P22300); settings: Brain membranes, at 0.5 µM
Mus musculus [3] = experiment: Convulsant effect in mice following subconvulsant PTZ(40 mg/kg, sc) dose, ineffective to 250 mg/kg; type: functional, organism-based; set-up: dose 250 mg/kg
[4] = target: GABA-A receptor; anion channel; experiment: Inhibition of [3H]-Ro- 15-1788 binding to GABA-A benzodiazepine receptor of bovine brain membranes; type: cell membranes, Bos taurus
How it was run: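 Bovine cerebral cortex membranes, freeze–thawed and washed in 50 mM Tris-citrate pH 7.4; competition against [3H]Ro 15-1788 by filtration. […] Ki as mean ± SEM of three determinations.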

Mus musculus [5] = experiment: Antagonistic effect against PTZ (80 mg/kg, sc) convulsant action in mice; type: functional
Mus musculus [6] = experiment: Antagonistic effect against the anticonvulsant Diazepam (2.5 mg/kg, ip) effect in mice after PTZ (80 mg/kg, sc) dose; type: functional
Mus musculus [7] = experiment: Antagonistic effect against PTZ (80 mg/kg, sc) convulsant action in mice (ineffective); type: functional, organism-based
How it was run: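 Groups of 10 mice received graded ip doses (up to 250 mg/kg), suspended in 20% dilute Emulphor (1:1 w/w with ethanol)–80% saline, or vehicle alone. PTZ 80 mg/kg sc followed 30 min later. ED50 was the dose protecting 50% of mice from convulsions. Values are means of at least three determinations.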

Mus musculus [8] = experiment: Convulsant effect in mice following subconvulsant PTZ(40 mg/kg, sc) dose; type: functional
How it was run: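 Groups of 10 mice were given graded ip doses (up to 250 mg/kg) in 20% dilute Emulphor–80% saline, or vehicle alone. A subconvulsant dose of PTZ (40 mg/kg sc) followed 30 min later. ED50 was the dose inducing convulsions in 50% of mice. Values are means of at least three determinations.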

Row | SMILES | Clonazepam [2] [%] | Proconvulsant action (Mus musculus [3]) | Ki [4] [nM] | ED50 (Mus musculus [5]) [mg/kg] | further results
1 | O=C(NNc1ccc([N+](=O)[O-])cc1)C(=O)c1c[nH]c2ccccc12 | 20 | inactive | 11 | 10 | Diazepam antagonism (Mus musculus [1]): inactive
2 | O=C(NNc1ccc(Cl)cc1)C(=O)c1c[nH]c2ccccc12 | 16 | inactive | 62 | 25 | Diazepam antagonism (Mus musculus [1]): inactive
3 | CCOC(=O)c1ncn2c1CN(C)C(=O)c1cc(F)ccc1-2 [FLUMAZENIL] |  | inactive |  |  | Diazepam antagonism (Mus musculus [6]): 0.3
4 | Cn1cc(C(=O)C(=O)NNc2ccccc2)c2ccccc21 |  |  | 1200 |  | 
5 | O=C(NNc1ccc(O)cc1)C(=O)c1c[nH]c2ccccc12 |  |  | 3400 |  | 
6 | COc1ccc(NNC(=O)C(=O)c2c[nH]c3ccccc23)cc1 | 17 |  | 430 |  | 
7 | COC(=O)c1cc2c(cn1)[nH]c1ccccc12 [BETA-CCM] |  |  |  |  | Diazepam antagonism (Mus musculus [6]): 0.02; ED50 (Mus musculus [7]): inactive; Proconvulsant action (Mus musculus [8]): 19.4
8 | O=C1CN=C(c2ccccc2Cl)c2cc([N+](=O)[O-])ccc2N1 | 100 |  |  |  | 
9 | Cn1cc(C(=O)C(=O)NNc2ccc([N+](=O)[O-])cc2)c2ccccc21 |  |  | 455 |  | 
10 | Cc1ccc(NNC(=O)C(=O)c2c[nH]c3ccccc23)cc1 | 9 |  | 290 |  | 
11 | CN(NC(=O)C(=O)c1c[nH]c2ccc([N+](=O)[O-])cc12)c1ccccc1 | 53 | inactive | 2400 | 25 | Diazepam antagonism (Mus musculus [1]): inactive
12 | O=C(NNc1ccc(F)cc1)C(=O)c1c[nH]c2ccccc12 | 18 | inactive | 57 | 60 | Diazepam antagonism (Mus musculus [1]): inactive
13 | O=C(NNc1ccccc1)C(=O)c1c[nH]c2ccccc12 | 20 |  | 203 |  | 
14 | CN1C(=O)CN=C(c2ccccc2)c2cc(Cl)ccc21 [DIAZEPAM] |  |  |  | 0.4 | 
15 | Cc1cccc(NNC(=O)C(=O)c2c[nH]c3ccccc23)c1 | 20 |  | 510 |  | 
